Laboratory results taken from paper PMC7470514 (RSC Chemical Biology, 2020).
Values joined by “and” are separate entries in the source; they are usually repeats but may differ in a detail not shown here. Equal entries are not always repeated. Where no end group is shown, it is not given here.

Key:
Format in all cases: cell-based
[1] = biological target: T1, S. pneumoniae ComD1 receptor (Streptococcus pneumoniae serotype 2, UniProt A0A0H2ZM50); assay: β-galactosidase reporter assay, agonism
T1 sequence (A0A0H2ZM50 1-441): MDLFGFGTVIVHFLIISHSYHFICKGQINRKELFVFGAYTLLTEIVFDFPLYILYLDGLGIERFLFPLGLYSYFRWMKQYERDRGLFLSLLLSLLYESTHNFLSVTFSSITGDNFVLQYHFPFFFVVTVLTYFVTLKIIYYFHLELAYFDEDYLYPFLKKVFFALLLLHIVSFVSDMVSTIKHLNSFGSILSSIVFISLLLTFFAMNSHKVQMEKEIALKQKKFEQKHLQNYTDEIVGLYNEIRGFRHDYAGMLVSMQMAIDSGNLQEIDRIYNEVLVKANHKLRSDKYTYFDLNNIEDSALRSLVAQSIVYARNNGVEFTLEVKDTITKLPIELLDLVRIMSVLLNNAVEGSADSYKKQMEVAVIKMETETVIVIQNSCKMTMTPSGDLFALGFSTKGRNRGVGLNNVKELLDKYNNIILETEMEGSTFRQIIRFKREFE
Procedure, shortened: (§1)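 Reporter strains carry lacZ under the comX promoter. Strains were grown from THY agar (5% horse serum, 4 μg mL−1 chloramphenicol; 8 h, 37 °C, 5% CO2), then overnight (15 h) in THY with chloramphenicol. Cultures were diluted 1:50 (D39) or 1:10 (TIGR4) and grown to OD600 0.30–0.35 or 0.20–0.25.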

[2] = biological target: T2, S. pneumoniae ComD2 receptor (Streptococcus pneumoniae serotype 4, UniProt A0A0H2US84); assay: β-galactosidase reporter assay, agonism
T2 sequence (A0A0H2US84 1-441): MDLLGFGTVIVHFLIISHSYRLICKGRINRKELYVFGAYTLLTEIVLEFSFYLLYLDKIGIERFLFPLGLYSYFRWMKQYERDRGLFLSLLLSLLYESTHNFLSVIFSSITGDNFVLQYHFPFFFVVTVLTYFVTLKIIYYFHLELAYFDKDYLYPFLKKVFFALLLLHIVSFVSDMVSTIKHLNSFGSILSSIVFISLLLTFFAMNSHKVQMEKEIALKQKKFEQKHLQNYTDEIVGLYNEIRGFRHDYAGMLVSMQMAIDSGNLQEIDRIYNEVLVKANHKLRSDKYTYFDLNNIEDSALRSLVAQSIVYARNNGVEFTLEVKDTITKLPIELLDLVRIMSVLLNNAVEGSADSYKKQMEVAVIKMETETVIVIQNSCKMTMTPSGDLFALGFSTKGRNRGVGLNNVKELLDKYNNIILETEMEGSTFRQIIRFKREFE
Procedure, shortened: as §1

[3] = biological target: T1, S. pneumoniae ComD1 receptor; assay: β-galactosidase reporter assay, competitive inhibition
Procedure, shortened: (§2)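 Cultures were prepared as for agonism: overnight THY with chloramphenicol, diluted to early exponential phase. Wells held native CSP at a fully activating level (50 nM CSP1 for D39/ComD1; 250 nM CSP2 for TIGR4/ComD2), with test peptide added from a 1 mM stock in triplicate. Controls were CSP plus DMSO, and DMSO alone. Plates were incubated 30 min at 37 °C, then lysed and read by ONPG. IC50 was taken from concentration series.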

[4] = biological target: T2, S. pneumoniae ComD2 receptor; assay: as above
Procedure, shortened: as §2

Row | EC50 [1] | EC50 [2] | Sequence | IC50 [3] | IC50 [4]
1 | 4.97 nM | 127 nM | EIRQTHNIFFFLFKRR [S. mitis-CSP-2-N11FF12L] |  | 
2 | < 100 nM and 42 nM | < 100 nM and 30 nM | EMRLTHNFFFNFFKRR [S. mitis-CSP-2-I2MQ4LI8F] |  | 
3 |  |  | AIRQTHIFFFNFFKRR [S. mitis-CSP-2-E1AN7II8F] | 204 nM | 135 nM
4 | 14.8 nM | 188 nM | EMRLTHNIFFFFFKRR [S. mitis-CSP-2-I2MQ4LN11F] |  | 
5 | 663 nM | 635 nM | EIRQTHNIFFNFFKRR [S. mitis-CSP-2] |  | 
6 | < 100 nM and 63.6 nM | < 100 nM and 13.5 nM | EMRQTHFFFFNFFKRR [S. mitis-CSP-2-I2MN7FI8F] |  | 
7 | 101 nM | 211 nM | EIRQTHIIFFNFFKRR [S. mitis-CSP-2-N7I] |  | 
8 |  |  | AMRLTHNIFFNFFKRR [S. mitis-CSP-2-E1AI2MQ4L] | 54.2 nM | 
9 | 87.7 nM | 136 nM | EMRQTHNIFFNFFKRR [S. mitis-CSP-2-I2M] |  | 
10 | 128 nM | 209 nM | EIRQTHNFFFNFFKRR [S. mitis-CSP-2-I8F] |  | 
11 | 101 nM | 67.6 nM | EIRQTHFFFFNLFKRR [S. mitis-CSP-2-N7FI8FF12L] |  | 
12 | 25.8 nM | 146 nM | EMRQTHNIFFNLFKRR [S. mitis-CSP-2-I2MF12L] |  | 
13 | 72.8 nM | 112 nM | EMRQTHFIFFNLFKRR [S. mitis-CSP-2-I2MN7FF12L] |  | 
14 |  |  | AMRQTHNIFFNFFKRR [S. mitis-CSP-2-E1AI2M] | 85.4 nM | 
15 |  |  | AMRQTHNFFFNFFKRR [S. mitis-CSP-2-E1AI2MI8F] | 143 nM | 
16 |  |  | AMRLTHNFFFNFFKRR [S. mitis-CSP-2-E1AI2MQ4LI8F] | 317 nM | 
17 | 151 nM | 83.2 nM | EMRQTHNFFFNFFKRR [S. mitis-CSP-2-I2MI8F] |  | 
18 |  |  | AMRQTHIFFFNFFKRR [S. mitis-CSP-2-E1AI2MN7II8F] | 141 nM | 32.9 nM
19 | 17.1 nM | 139 nM | EMRLTHNIFFNLFKRR [S. mitis-CSP-2-I2MQ4LF12L] |  | 
20 | 49.9 nM | 141 nM | EMRLTHNIFFNFFKRR [S. mitis-CSP-2-I2MQ4L] |  | 
21 | 68.7 nM | 202 nM | EIRLTHNIFFNLFKRR [S. mitis-CSP-2-Q4LF12L] |  | 
22 | 88.2 nM | 252 nM | EIRLTHNIFFNFFKRR [S. mitis-CSP-2-Q4L] |  | 
23 | 87.2 nM | 22.8 nM | EIRQTHIFFFNFFKRR [S. mitis-CSP-2-N7II8F] |  | 
24 |  |  | AMRQTHFFFFNFFKRR [S. mitis-CSP-2-E1AI2MN7FI8F] | 294 nM | 418 nM
25 |  |  | AIRQTHNIFFNFFKRR [S. mitis-CSP-2-E1A] | 497 nM | 
26 | < 100 nM and 61.6 nM | < 100 nM and 2.67 nM | EMRQTHIFFFNFFKRR [S. mitis-CSP-2-I2MN7II8F] |  | 
27 | < 100 nM and 6.95 nM | < 100 nM and 26.2 nM | EMRQTHNFFFFFFKRR [S. mitis-CSP-2-I2MI8FN11F] |  | 
28 | 137 nM | 75.6 nM | EMRLTHFIFFNFFKRR [S. mitis-CSP-2-I2MQ4LN7F] |  | 
29 | 4.63 nM | 220 nM | EIRQTHNIFFFFFKRR [S. mitis-CSP-2-N11F] |  | 

Row | Sequence | EC50 [1] | EC50 [2] | IC50 [3] | IC50 [4]
30 | EIRLTHNFFFNFFKRR [S. mitis-CSP-2-Q4LI8F] | 280 nM | 370 nM |  | 
31 | EIRLTHFIFFNFFKRR [S. mitis-CSP-2-Q4LN7F] | 371 nM | 322 nM |  | 
32 | EIRQTHIFFFNLFKRR [S. mitis-CSP-2-N7II8FF12L] | 891 nM |  |  | 
33 | EMRQTHFIFFNFFKRR [S. mitis-CSP-2-I2MN7F] | 131 nM | 123 nM |  | 
34 | EIRQTHNFFFNLFKRR [S. mitis-CSP-2-I8FF12L] | 160 nM | 202 nM |  | 
35 | EIRQTHFFFFNFFKRR [S. mitis-CSP-2-N7FI8F] |  | 24.6 nM |  | 
36 | EIRQTHFIFFNLFKRR [S. mitis-CSP-2-N7FF12L] | 156 nM | 533 nM |  | 
37 | EIRLTHFIFFNLFKRR [S. mitis-CSP-2-Q4LN7FF12L] | 426 nM |  |  | 
38 | EIRLTHNIFFFFFKRR [S. mitis-CSP-2-Q4LN11F] | 9.38 nM | 434 nM |  | 
39 | EIRLTHIFFFNFFKRR [S. mitis-CSP-2-Q4LN7II8F] | 242 nM |  |  | 
40 | EIRQTHNIFFNLFKRR [S. mitis-CSP-2-F12L] | 54.3 nM | 813 nM |  | 
41 | EMRQTHIIFFNFFKRR [S. mitis-CSP-2-I2MN7I] | 448 nM | 54.8 nM |  | 
42 | EIRQTHIIFFNLFKRR [S. mitis-CSP-2-N7IF12L] | 613 nM | 321 nM |  | 
43 | EIRQTHNFFFFFFKRR [S. mitis-CSP-2-I8FN11F] | 12.2 nM | 284 nM |  | 
44 | EMRQTHIIFFFFFKRR [S. mitis-CSP-2-I2MN7IN11F] | 568 nM |  |  | 
45 | EMRLTHIIFFNFFKRR [S. mitis-CSP-2-I2MQ4LN7I] | 155 nM | 187 nM |  | 
46 | EIRLTHFFFFNFFKRR [S. mitis-CSP-2-Q4LN7FI8F] | 427 nM | 87.2 nM |  | 
47 | EIRLTHIIFFNFFKRR [S. mitis-CSP-2-Q4LN7I] | 348 nM | 315 nM |  | 
48 | EMRQTHNIFFFFFKRR [S. mitis-CSP-2-I2MN11F] | 17.7 nM | 753 nM |  | 
49 | EIRQTHFIFFNFFKRR [S. mitis-CSP-2-N7F] | 140 nM | 471 nM |  | 
